# Reference: ChEMBL document CHEMBL1146523, “Antimalarial dihydroisocoumarins produced by Geotrichum sp., an endophytic fungus of Crassocephalum crepidioides” (J Nat Prod, 2003)
# The source made the active and inactive calls. The rule behind the calls is not given here.
# Assays:
# [1] = test system: Mycobacterium tuberculosis; test: Antimycobacterial activity against Mycobacterium tuberculosis H37Ra by microplate alamar blue assay; type: functional
# In short: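 Growth inhibition of M. tuberculosis H37Ra in the Microplate Alamar Blue Assay. MIC read-out, with isoniazid and kanamycin sulfate as standard drugs.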
# Plasmodium falciparum = test: Antimalarial activity against multidrug-resistant Plasmodium falciparum K1; type: functional, organism-based
# In short: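 Multidrug-resistant P. falciparum K1 kept in continuous culture (Trager–Jensen). In vitro activity measured by the microculture radioisotope technique (Desjardins). IC50 read-out, with chloroquine diphosphate as the standard.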
# Candida albicans = test: Antifungal activity against Candida albicans; type: functional, organism-based
# In short: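 Candida albicans growth inhibition measured by a colorimetric method. IC50 read-out, with amphotericin B as the standard drug.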
SMILES,MIC [1] [µg/mL],IC50 (Plasmodium falciparum) [µg/mL],IC50 (Candida albicans) [µg/mL],further results
C/C=C/CC[C@@H]1Cc2cc(O)c(CCCC)c(O)c2C(=O)O1,25,4.7,19,
NC[C@H]1O[C@H](O[C@H]2[C@H](O)[C@@H](O[C@H]3O[C@H](CO)[C@@H](O)[C@H](N)[C@H]3O)[C@H](N)C[C@@H]2N)[C@H](O)[C@@H](O)[C@@H]1O.O=S(=O)(O)O [KANAMYCIN SULFATE],2.5,,,
CCCCC[C@@H]1Cc2cc(O)c(CCCC)c(O)c2C(=O)O1,,2.6,33,Activity [1]: inactive
C/C=C/CC[C@@H]1Cc2cc(O)c(C/C=C/C)c(O)c2C(=O)O1,50,,,Activity (Plasmodium falciparum): inactive; Activity (Candida albicans): inactive
NNC(=O)c1ccncc1 [ISONIAZID],0.05,,,
C[C@@H]1[C@H](O)[C@@H](C)/C=C/C=C/C=C/C=C/C=C/C=C/C=C/[C@H](O[C@@H]2O[C@H](C)[C@@H](O)[C@H](N)[C@@H]2O)C[C@@H]2O[C@](O)(C[C@@H](O)C[C@@H](O)[C@H](O)CC[C@@H](O)C[C@@H](O)CC(=O)O[C@H]1C)C[C@H](O)[C@H]2C(=O)O [AMPHOTERICIN B],,,0.01,
